The IC50 is the concentration at which inhibition is half-maximal.

We go through two molecules from ChEMBL document CHEMBL4396885, “Thioether-based 2-aminobenzamide derivatives: Novel HDAC inhibitors with potent in vitro and in vivo antitumor activity” (Eur J Med Chem, 2019).

Structures are written as SMILES.

One assay has as its system SMMC-7721. The assay is described as follows: Antiproliferative activity against human SMMC7721 cells assessed as decrease in cell viability after 72 hrs by CCK-8 assay. It is filed as functional, cell-based. The note with it: SMMC-7721, 72 h. A digest of the protocol:
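Cells grown to 70–85% confluence (A375, A549, HCT116 in RPMI1640; HeLa, SMMC7721 in DMEM; 10% FBS, 37 °C, 5% CO2), seeded 4000/well, dosed after 12 h across a concentration range, incubated 72 h, then CCK-8 for 1 h; absorbance at 450 nm. IC50 as mean ± SD of three separate experiments.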

The next assay addresses Histone deacetylase. Nature of the assay: Inhibition of HDAC in human HeLa cell nuclear extract assessed as decrease in deacetylation of FLUOR DE LYS Green substrate preincubated for 10 mins followed by substrate addition and measured after 30 mins by fluorescence based assay. It counts as cell-free.
In the next assay the test system is HeLa. Nature of the assay: Antiproliferative activity against human HeLa cells assessed as growth inhibition at 8 uM after 72 hrs by CCK-8 assay relative to control. The note with it: read-out: GI. It is filed as functional. For orientation: Formazan colour is commonly taken as a measure of viable cells.
For a further assay, the system named is NIH3T3. The assay is described as follows: Cytotoxicity against mouse NIH/3T3 cells assessed as reduction in cell viability after 72 hrs by CCK-8 assay. It counts as cell-based. The settings on record: NIH3T3, 72 h.
The test system of assay [1] is A549. Nature of the assay: Antitumor activity against human A549 cells xenografted in Balb/c nude mouse assessed as tumor growth inhibition at 25 mg/kg, ip administered twice per day for 21 days relative to control. It is filed as functional. The note with it: 504 h, read-out: TGI. The method, boiled down: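 Female BALB/c nude mice, 5–6 weeks, implanted s.c. in right axilla with 3×10⁶ A549 cells; randomized at ~95 mm³ tumor volume, 4 per group. Dosed ip 25 mg/kg twice daily for 21 days; vehicle controls got DMA & 5% Solutol HS-15 (5:95). Tumor size (V=length×width²/2) and body weight measured every 3 days; TGI from volume change relative to control.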
A general note: A xenograft is tissue or cells of one species grown in another, often human tumour cells in immunodeficient mice.

Assay [2] addresses T1, Protein deacetylase HDAC6 (Homo sapiens, UniProt Q9UBN7).
T1 sequence (Q9UBN7 whole entry): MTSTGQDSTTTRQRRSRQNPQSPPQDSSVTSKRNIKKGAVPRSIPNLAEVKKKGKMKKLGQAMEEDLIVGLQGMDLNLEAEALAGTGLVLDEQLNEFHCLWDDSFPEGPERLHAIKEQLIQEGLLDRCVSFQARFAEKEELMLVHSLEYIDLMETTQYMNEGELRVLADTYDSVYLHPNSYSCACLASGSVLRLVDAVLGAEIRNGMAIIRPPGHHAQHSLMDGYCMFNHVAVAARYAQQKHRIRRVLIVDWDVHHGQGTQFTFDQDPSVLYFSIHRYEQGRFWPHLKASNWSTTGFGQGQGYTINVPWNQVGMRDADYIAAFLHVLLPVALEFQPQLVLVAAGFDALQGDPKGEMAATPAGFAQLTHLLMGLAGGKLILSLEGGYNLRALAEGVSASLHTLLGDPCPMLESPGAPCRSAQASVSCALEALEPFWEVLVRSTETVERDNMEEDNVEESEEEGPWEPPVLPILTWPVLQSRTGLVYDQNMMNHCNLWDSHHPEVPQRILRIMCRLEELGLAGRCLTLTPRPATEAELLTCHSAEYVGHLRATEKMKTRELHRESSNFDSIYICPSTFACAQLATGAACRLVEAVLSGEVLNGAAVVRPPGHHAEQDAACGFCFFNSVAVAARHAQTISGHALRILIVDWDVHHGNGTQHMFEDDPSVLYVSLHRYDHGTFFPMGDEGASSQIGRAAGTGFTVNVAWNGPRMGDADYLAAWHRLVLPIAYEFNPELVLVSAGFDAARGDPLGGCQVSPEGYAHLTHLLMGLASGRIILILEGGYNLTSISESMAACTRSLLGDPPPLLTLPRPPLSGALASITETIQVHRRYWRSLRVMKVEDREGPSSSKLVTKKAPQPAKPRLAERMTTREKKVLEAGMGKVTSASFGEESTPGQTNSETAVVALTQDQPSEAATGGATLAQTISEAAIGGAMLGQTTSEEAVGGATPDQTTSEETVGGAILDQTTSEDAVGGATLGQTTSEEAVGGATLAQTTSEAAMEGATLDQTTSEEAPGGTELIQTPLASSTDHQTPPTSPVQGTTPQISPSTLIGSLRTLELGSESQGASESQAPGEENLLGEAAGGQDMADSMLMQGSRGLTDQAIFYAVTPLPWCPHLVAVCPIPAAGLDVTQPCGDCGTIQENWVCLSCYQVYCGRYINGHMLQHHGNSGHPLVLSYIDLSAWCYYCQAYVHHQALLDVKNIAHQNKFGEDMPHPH
Nature of the assay: Inhibition of recombinant human His tagged HDAC6 expressed in baculovirus infected insect cells assessed as decrease in deacetylation of FLUOR DE LYS SIRT1 substrate by measuring decrease in fluorescence preincubated for 10 mins followed by substrate addition and measured after 30 mins by fluorescence based assay.

The test system of assay [3] is A549. The assay is described as follows: Induction of apoptosis in human A549 cells assessed as viable cells at 1 uM after 48 hrs by Annexin V-FITC/propidium iodide staining based flow cytometry (reference value: 98%). It is filed as functional. The settings on record: A549, 48 h, read-out: Activity. A digest of the protocol:
(§1)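 A549 seeded 4×10⁶ cells/well, dosed after 12 h with compound at various concentrations, harvested after 48 h. Resuspended in annexin-binding buffer, stained with Annexin V-FITC and propidium iodide for 15 min in the dark, analysed by flow cytometry; means of three separate experiments.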

The subject of assay [4] is A549. Nature of the assay: Cell cycle arrest in human A549 cells assessed as accumulation of cells at G0/G1 phase at 2 uM after 48 hrs by propidium iodide staining-based flow cytometry (reference value: 73.35%). It is filed as functional. A general note: A flow cytometer gives signals particle by particle.
For assay [5], the system named is A549. Nature of the assay: Induction of apoptosis in human A549 cells assessed as early apoptotic cells at 1 uM after 48 hrs by Annexin V-FITC/propidium iodide staining based flow cytometry (reference value: 1.19%). It is filed as functional. The method, boiled down: as §1
Assay [6] has as its system A549. The assay is described as follows: Induction of apoptosis in human A549 cells assessed as late apoptotic cells at 2 uM after 48 hrs by Annexin V-FITC/propidium iodide staining based flow cytometry (reference value: 0.637%). It counts as functional. A digest of the protocol:
as §1

Another assay relates to HCT-116. Nature of the assay: Antiproliferative activity against human HCT116 cells assessed as growth inhibition at 8 uM after 72 hrs by CCK-8 assay relative to control. It counts as functional. The settings on record: HCT-116, 72 h, read-out: GI.
The test system of assay [7] is A549. Nature of the assay: Induction of apoptosis in human A549 cells assessed as early apoptotic cells at 0.5 uM after 48 hrs by Annexin V-FITC/propidium iodide staining based flow cytometry (reference value: 1.19%). It counts as functional. The method, boiled down: as §1
The next assay deals with Histone deacetylase 2 (Homo sapiens, UniProt Q92769). Nature of the assay: Inhibition of recombinant human HDAC2 assessed as decrease in deacetylation of FLUOR DE LYS Green substrate preincubated for 10 mins followed by substrate addition and measured after 30 mins by fluorescence based assay.
Histone deacetylase 2, sequence (Q92769 whole entry): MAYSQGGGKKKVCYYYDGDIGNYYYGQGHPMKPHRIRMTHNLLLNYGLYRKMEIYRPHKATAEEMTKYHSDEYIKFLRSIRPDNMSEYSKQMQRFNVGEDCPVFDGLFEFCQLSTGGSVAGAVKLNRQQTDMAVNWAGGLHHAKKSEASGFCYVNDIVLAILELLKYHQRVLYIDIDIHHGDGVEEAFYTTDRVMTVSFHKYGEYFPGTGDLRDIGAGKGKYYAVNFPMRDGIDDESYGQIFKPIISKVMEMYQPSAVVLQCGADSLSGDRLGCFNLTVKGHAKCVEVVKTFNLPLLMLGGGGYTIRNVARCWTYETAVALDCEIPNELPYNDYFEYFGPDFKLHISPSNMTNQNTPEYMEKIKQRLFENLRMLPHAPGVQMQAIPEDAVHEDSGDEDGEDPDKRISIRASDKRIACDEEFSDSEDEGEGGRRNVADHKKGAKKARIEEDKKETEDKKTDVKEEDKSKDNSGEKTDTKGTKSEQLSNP
Assay [8] concerns A549. Nature of the assay: Cell cycle arrest in human A549 cells assessed as accumulation of cells at S phase at 2 uM after 48 hrs by propidium iodide staining-based flow cytometry (reference value: 12.83%). It counts as functional.
Assay [9] has as its target Histone deacetylase 3/NCoR1 (Homo sapiens, UniProt O15379). The assay is described as follows: Inhibition of recombinant human HDAC3/NCOR1 assessed as decrease in deacetylation of FLUOR DE LYS SIRT1 substrate preincubated for 10 mins followed by substrate addition and measured after 30 mins by fluorescence based assay. It counts as protein-complex assay.

Histone deacetylase 3/NCoR1, sequence (O15379 whole entry): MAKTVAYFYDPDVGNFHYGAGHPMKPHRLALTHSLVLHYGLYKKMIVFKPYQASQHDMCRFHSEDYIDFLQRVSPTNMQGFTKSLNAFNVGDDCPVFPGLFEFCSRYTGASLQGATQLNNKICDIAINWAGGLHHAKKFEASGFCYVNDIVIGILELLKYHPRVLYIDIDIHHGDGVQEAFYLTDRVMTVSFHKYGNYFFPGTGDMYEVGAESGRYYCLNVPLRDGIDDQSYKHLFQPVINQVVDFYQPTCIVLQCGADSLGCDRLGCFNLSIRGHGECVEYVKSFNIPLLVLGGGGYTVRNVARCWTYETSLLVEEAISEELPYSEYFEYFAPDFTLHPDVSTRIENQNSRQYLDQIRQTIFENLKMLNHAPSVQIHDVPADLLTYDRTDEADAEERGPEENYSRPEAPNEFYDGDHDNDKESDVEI
Histone deacetylase 3/NCoR1, sequence (O75376 whole entry, further chain): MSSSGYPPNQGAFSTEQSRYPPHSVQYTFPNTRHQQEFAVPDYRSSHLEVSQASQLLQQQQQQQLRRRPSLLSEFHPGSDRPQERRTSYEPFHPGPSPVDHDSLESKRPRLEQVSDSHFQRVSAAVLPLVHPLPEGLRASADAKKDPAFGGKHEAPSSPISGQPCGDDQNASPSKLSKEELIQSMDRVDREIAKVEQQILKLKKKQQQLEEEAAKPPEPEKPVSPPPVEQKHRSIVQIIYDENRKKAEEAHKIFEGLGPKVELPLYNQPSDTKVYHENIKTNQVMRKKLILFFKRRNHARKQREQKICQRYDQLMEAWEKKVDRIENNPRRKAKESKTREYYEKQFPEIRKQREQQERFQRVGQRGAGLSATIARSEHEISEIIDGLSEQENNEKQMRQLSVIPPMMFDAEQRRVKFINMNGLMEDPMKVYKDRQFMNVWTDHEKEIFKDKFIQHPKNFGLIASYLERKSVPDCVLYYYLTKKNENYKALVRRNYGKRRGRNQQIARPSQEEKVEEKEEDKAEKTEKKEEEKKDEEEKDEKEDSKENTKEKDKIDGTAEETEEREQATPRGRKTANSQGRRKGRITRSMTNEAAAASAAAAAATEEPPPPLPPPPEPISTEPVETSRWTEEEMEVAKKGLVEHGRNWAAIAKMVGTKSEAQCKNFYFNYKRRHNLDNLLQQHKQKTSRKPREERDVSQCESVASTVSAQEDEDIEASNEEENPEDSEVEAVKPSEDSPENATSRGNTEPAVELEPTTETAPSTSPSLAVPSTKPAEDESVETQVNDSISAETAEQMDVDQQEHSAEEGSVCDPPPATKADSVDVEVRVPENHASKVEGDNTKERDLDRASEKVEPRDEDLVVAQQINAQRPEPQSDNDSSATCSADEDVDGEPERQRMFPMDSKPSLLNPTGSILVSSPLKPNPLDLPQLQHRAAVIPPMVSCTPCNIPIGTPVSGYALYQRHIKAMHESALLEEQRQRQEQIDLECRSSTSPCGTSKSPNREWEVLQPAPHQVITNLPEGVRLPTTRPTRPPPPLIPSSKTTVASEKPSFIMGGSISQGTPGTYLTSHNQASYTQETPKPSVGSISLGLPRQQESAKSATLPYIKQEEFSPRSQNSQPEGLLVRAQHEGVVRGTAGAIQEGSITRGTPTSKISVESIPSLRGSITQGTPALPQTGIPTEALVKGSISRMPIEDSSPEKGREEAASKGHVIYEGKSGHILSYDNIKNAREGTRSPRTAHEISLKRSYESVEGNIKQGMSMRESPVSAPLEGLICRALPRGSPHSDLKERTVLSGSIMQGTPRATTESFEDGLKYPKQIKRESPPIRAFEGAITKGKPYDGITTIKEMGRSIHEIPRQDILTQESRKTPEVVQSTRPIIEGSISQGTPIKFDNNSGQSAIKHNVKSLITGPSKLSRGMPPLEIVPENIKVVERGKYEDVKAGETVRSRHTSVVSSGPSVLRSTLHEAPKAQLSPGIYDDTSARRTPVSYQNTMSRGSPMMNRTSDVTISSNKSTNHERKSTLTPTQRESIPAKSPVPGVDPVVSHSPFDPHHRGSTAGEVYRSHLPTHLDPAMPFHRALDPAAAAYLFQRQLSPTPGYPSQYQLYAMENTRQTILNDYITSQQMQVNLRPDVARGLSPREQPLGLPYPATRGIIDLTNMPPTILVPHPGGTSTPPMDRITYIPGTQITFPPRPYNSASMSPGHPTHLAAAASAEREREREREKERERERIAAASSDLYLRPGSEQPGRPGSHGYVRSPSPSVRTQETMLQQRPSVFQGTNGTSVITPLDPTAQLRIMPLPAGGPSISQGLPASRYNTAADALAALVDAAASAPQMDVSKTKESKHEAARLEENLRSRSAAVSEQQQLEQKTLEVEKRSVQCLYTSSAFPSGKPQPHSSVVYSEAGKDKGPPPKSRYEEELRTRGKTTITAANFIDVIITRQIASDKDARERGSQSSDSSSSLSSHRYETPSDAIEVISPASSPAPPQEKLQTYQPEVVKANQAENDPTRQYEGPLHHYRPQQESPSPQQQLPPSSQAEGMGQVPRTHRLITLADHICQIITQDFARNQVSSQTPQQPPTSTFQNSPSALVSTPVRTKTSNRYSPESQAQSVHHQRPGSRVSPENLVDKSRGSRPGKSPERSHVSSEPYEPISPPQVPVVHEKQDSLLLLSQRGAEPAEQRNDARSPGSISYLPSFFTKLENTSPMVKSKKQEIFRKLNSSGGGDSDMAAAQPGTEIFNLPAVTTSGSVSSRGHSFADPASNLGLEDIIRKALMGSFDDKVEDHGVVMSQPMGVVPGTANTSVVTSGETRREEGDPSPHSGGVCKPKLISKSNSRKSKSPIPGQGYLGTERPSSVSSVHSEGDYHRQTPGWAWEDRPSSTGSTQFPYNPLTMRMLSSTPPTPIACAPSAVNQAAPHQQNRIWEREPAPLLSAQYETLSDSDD

In the case of `COc1ccc(SCc2ccc(C(=O)Nc3ccccc3N)cc2)cc1`, the IC50 in the assay with SMMC-7721 was 2170 nM; at Histone deacetylase, over 32000 nM; in the assay with NIH3T3, 4040 nM; in assay [2], over 32000 nM; on Histone deacetylase 2, 205 nM; in [9], 136 nM. For the same molecule, the inhibition of growth at 8 µM in the assay on HeLa turned out to be 79.7%; with HCT-116 it was 90.1%. Further, the inhibition in vivo at 25 mg/kg in the assay with A549 [1] was found to be 57.9%. In the assay on A549 [3], the viability at 1 µM was found to be 67.9%. Also, the Activity with A549 [4] worked out at 39.3%; in the assay on A549 [5], 19.8%; in the assay on A549 [6], 26.6%; in the assay with A549 [7] it was 5.21%; with A549 [8], 12.64%.

Take `CCc1ccc(SCc2ccc(C(=O)Nc3ccccc3N)cc2)cc1`: the IC50 is 1750 nM in the assay on SMMC-7721; over 32000 nM at Histone deacetylase; 3660 nM with NIH3T3; over 32000 nM in assay [2]; 144 nM on Histone deacetylase 2; 215 nM in [9]. The results for the inhibition of growth at 8 µM in the assay with HeLa and in the assay on HCT-116 were 71% and 79.1%, respectively. Also, in the assay on A549 [1], the inhibition in vivo at 25 mg/kg worked out at 62.7%. Moreover, in the assay with A549 [3], the viability at 1 µM is 70.4%. Besides, the Activity with A549 [4] was determined as 24%; in the assay on A549 [5], 6.52%; in the assay on A549 [6] it was 16.7%; with A549 [7], 11%; with A549 [8], 9.52%.
